Data: ChEMBL document CHEMBL4334452, “Monosaccharide Analogues of Anticancer Peptide R-Lycosin-I: Role of Monosaccharide Conjugation in Complexation and the Potential of Lung Cancer Targeting and Therapy” (J Med Chem, 2019)
The source made the active and inactive calls. The rule behind the calls is not given here. *1 amine or outer side, *2 acyl side, *3 side chain or, on linkers, in order; H or OH if unused. Where a SMILES comes first, the peptide text is derived from it. The star is where a group is joined. NH(CH2)3O(βDGlc) = OC[C@H]1O[C@@H](OCCCN*)[C@H](O)[C@@H](O)[C@@H]1O; Glutaryl = O=C(CCCC(=O)[*:2])[*:1]

Tests used:
[1] = system: A549; experiment: Induction of mitochondrial membrane potential loss in human A549 cells at 15 uM measured after 24 hrs by JC1 staining based fluorescence microscopic analysis; type: functional, cell-based
In short: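 A549 cells exposed to 15 µM peptide for 24 h, then stained with JC-1 kit. Monomer and aggregate emissions viewed by fluorescence microscopy; depolarization read as a rise in the green/red ratio, n=3.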

[2] = system: A549; experiment: Induction of apoptosis in human A549 cells assessed as appearance of surface bubbling at 15 uM measured after 24 hrs by scanning electron microscopic analysis; type: functional, cell-based
[3] = system: A549; experiment: Induction of apoptosis in human A549 cells assessed as appearance of apoptotic bodies at 15 uM measured after 24 hrs by scanning electron microscopic analysis; type: functional, cell-based
[4] = target: T1, Solute carrier family 2, facilitated glucose transporter member 1 (Homo sapiens) (UniProt P11166); experiment: Binding affinity to GLUT1 in human A549 cells assessed as cytotoxicity by measuring increase in LDH release at 25 uM measured after 2 hrs; type: cell-based
T1 sequence (whole entry): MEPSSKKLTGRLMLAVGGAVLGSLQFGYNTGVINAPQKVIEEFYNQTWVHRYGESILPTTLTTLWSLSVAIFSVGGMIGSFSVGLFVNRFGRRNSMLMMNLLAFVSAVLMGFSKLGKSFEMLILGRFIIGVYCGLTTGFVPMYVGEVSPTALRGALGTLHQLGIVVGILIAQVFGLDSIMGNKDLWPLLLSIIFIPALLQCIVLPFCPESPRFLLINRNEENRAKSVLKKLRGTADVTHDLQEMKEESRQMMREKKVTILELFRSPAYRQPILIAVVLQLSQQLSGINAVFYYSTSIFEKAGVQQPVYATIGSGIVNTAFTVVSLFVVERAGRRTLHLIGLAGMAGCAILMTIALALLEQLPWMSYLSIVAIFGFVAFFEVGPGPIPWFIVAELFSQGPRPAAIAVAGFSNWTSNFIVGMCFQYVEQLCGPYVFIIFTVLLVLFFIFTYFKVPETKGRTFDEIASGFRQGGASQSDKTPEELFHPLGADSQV
In short: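 A549 cells at 2×10^3/well, allowed to adhere overnight, then exposed to peptide over a concentration series for 2 h. LDH release measured with a kit, absorbance at 490 nm. 1% Triton X-100 taken as 100% release; n=3.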

[5] = system: HEK-293T; experiment: Cytotoxicity against HEK293T cells assessed as reduction in cell viability measured after 24 hrs by CCK8 assay; type: cell-based, Homo sapiens; settings: Homo sapiens, HEK-293T
In short: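 Cells (A549, H460, H1437, PC-3, HGC-27, MDA-MB-231, HEK-293T, L-02) seeded at about 2×10^3/well and grown overnight. Treated 24 h with a peptide concentration series in serum-free medium. Viability by CCK-8; IC50 taken as 50% inhibition versus untreated cells. Average of three experiments, each in triplicate.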

[6] = target: T1, Solute carrier family 2, facilitated glucose transporter member 1 (Homo sapiens); experiment: Binding affinity to GLUT1 in human A549 cells assessed as cytotoxicity by measuring reduction in cell viability at 15 uM by trypan blue staining-based assay
In short: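 A549 cells stained with trypan blue after peptide treatment at 15 µM. Dead cells appear blue and live cells unstained; live cells were counted.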

[7] = system: A549; experiment: Induction of apoptosis in human A549 cells assessed as viable cells at 8 uM measured after 4 hrs by Annexin V-FITC/propidium iodide staining-based flow cytometry (reference value: 95.4%); type: functional; settings: A549, 4 h, read-out: Activity
In short: (§1)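 A549 cells grown 24 h, trypsinized, then resuspended in medium with 8 µM peptide for 4 h at 37 °C. Cells washed with cold PBS, stained with Annexin V-FITC/PI, and analysed by flow cytometry.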

[8] = system: A549; experiment: Induction of apoptosis in human A549 cells assessed as early apoptotic cells at 8 uM measured after 4 hrs by Annexin V-FITC/propidium iodide staining-based flow cytometry (reference value: 0.39%); type: functional; in short: as §1
[9] = system: A549; experiment: Induction of morphological changes in 3D spheroids of human A549 cells assessed as disruption of cell morphology at 30 uM treated every 2 days for 6 days measured every 3 days during compound dosing by microscopic analysis; type: functional, cell-based
In short: (§2)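 A549 3D spheroids, one per well, in 10% medium with peptide at 30 µM final. Dosed at day 0, then re-added at days 2 and 4, for 6 days total. Spheroids washed thrice, then imaged and sized at days 0, 3 and 6. Viability read by CCK-8.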

[10] = system: A549; experiment: Induction of morphological changes in 3D spheroids of human A549 cells assessed as dissociation of 3D structure at 30 uM treated every 2 days for 6 days measured every 3 days during compound dosing by microscopic analysis; type: functional, cell-based; in short: as §2
[11] = system: A549; experiment: Induction of morphological changes in 3D spheroids of human A549 cells assessed as reduction in spheroid volume at 30 uM treated every 2 days for 6 days measured every 3 days during compound dosing by microscopic analysis; type: functional, cell-based; in short: as §2
[12] = Drug uptake in liver of Balb/c nu/nu mouse xenografted with human A549 cells expressing luciferase gene at 9 mg/kg, ip measured after 6 hrs by fluorescence assay; type: ADME, organism-based; settings: in vivo
[13] = Drug uptake in heart of Balb/c nu/nu mouse xenografted with human A549 cells expressing luciferase gene at 9 mg/kg, ip measured after 6 hrs by fluorescence assay; type: ADME, organism-based; settings: in vivo
[14] = system: A549; experiment: Antitumor activity against human A549 cells expressing luciferase gene xenografted in Balb/c nu/nu mouse assessed as reduction in tumor volume at 3 mg/kg administered intratumorally every 3 days for four times measured on day 12 by bioluminescent imaging analysis; type: functional, organism-based
In short: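 Male BALB/c nu/nu mice, 4-6 weeks old, with subcutaneous A549-luciferase xenografts. Treatment began when tumors reached 100-200 mm³, five per group. Peptide was injected intratumorally at 3 mg/kg in 100 µL every 3 days for 4 doses; 100 µL PBS was the control. Bioluminescent imaging on day 12, with tumor size and body weight monitored.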

[15] = Toxicity in Balb/c nu/nu mouse xenografted with human A549 cells expressing luciferase gene assessed as change in body weight at 3 mg/kg administered intratumorally every 3 days for four times measured on day 12; type: organism-based; settings: in vivo, other, 72 h
In short: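 Male BALB/c nu/nu mice, 4–6 weeks old, carrying subcutaneous A549-luciferase tumours (right back, cells in sterile PBS), dosed at a tumour size of 100–200 mm³; five per group, PBS controls. Two regimens: 9 mg/kg i.p. (200 µL) every other day ×7, ended day 14; or 3 mg/kg intratumoral (100 µL) every 3 days ×4, ended day 12. Body weight was monitored throughout.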

[16] = system: A549; experiment: Inhibition of colony formation in human A549 cells at 4 uM supplemented with fresh medium containing compounds every 7 days for 15 days by crystal violet staining based assay; type: functional, cell-based
In short: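 Cells seeded at 300 per plate in 6-well plates; after 36 h exposed to 4 μM peptide, re-added after 7 days. Incubated 15 days total at 37°C, 5% CO2, then colonies stained with 2% crystal violet and quantified; n=3.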

[17] = Drug uptake in tumor of Balb/c nu/nu mouse xenografted with human A549 cells expressing luciferase gene at 3 mg/kg administered intratumorally measured after 6 hrs by fluorescence assay; type: ADME, organism-based, Neoplasm; settings: in vivo, other
[18] = system: A549; experiment: Potency index, ratio of compound effect to R-lycosin-I effect for antitumor activity against human A549 cells expressing luciferase gene xenografted in Balb/c nu/nu mouse at 3 mg/kg administered intratumorally; type: functional

Drug uptake [12]	Drug uptake [13]	Drug uptake [17]	Compound	Activity [1]	Activity [2]	Activity [3]	Activity [4]	IC50 [5]	Activity [6]	viability at 8 µM [7]	Activity [8]	Activity [9]	Activity [10]	Activity [11]	Activity [14]	Activity [15]	inhibition [16]	Ratio [18]
Active	Active		CC[C@H](C)[C@H](NC(=O)[C@H](Cc1ccccc1)NC(=O)[C@H](CCCNC(=N)N)NC(=O)[C@H](C)NC(=O)[C@@H](NC(=O)[C@H](CO)NC(=O)[C@H](CCCNC(=N)N)NC(=O)[C@H](CCSC)NC(=O)[C@H](C)NC(=O)[C@H](CCCNC(=N)N)NC(=O)[C@H](Cc1ccccc1)NC(=O)[C@H](Cc1c[nH]c2ccccc12)NC(=O)CNC(=O)[C@@H](N)CCCNC(=N)N)[C@@H](C)CC)C(=O)N[C@@H](C)C(=O)N[C@@H](CCCNC(=N)N)C(=O)N[C@@H](CCC(=O)O)C(=O)N[C@@H](CCCNC(=N)N)C(=O)N[C@@H](CC(C)C)C(=O)N[C@@H](CCCNC(=N)N)C(=O)N[C@@H](CCC(=O)O)C(=O)N[C@@H](Cc1cnc[nH]1)C(=O)N[C@@H](CC(C)C)C(=O)O (H-RGWFRAMRSIARFIARERLREHL-OH)	Active	Active	Active	Active	25.8 µM	Active	88.8%	0.63%	Active	Active	Active	Active	Non-Toxic		
Active	Active	Active	CC[C@H](C)[C@H](NC(=O)[C@H](Cc1ccccc1)NC(=O)[C@H](CCCNC(=N)N)NC(=O)[C@H](C)NC(=O)[C@@H](NC(=O)[C@H](CO)NC(=O)[C@H](CCCNC(=N)N)NC(=O)[C@H](CCSC)NC(=O)[C@H](C)NC(=O)[C@H](CCCNC(=N)N)NC(=O)[C@H](Cc1ccccc1)NC(=O)[C@H](Cc1c[nH]c2ccccc12)NC(=O)CNC(=O)[C@H](CCCNC(=N)N)NC(=O)CCCC(=O)NCCCO[C@@H]1O[C@H](CO)[C@@H](O)[C@H](O)[C@H]1O)[C@@H](C)CC)C(=O)N[C@@H](C)C(=O)N[C@@H](CCCNC(=N)N)C(=O)N[C@@H](CCC(=O)O)C(=O)N[C@@H](CCCNC(=N)N)C(=O)N[C@@H](CC(C)C)C(=O)N[C@@H](CCCNC(=N)N)C(=O)N[C@@H](CCC(=O)O)C(=O)N[C@@H](Cc1cnc[nH]1)C(=O)N[C@@H](CC(C)C)C(=O)O ({NH(CH2)3O(βDGlc)-Glutaryl}-RGWFRAMRSIARFIARERLREHL-OH)	Active	Active	Active	Active	37.4 µM	Active	59.8%	1.1%	Active	Active	Active	Active	Non-Toxic	Active	1.6
